TAAR1 ag: human TAAR1 agonists, primary screen, Fluo-8 calcium fluorescence, CHO RD-HGA16 cells; vehicle wells 0%, saturating PEA agonist 100%; activation, % at 3 µM; hit rate 0.99% among 360,000;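 active means activation above the mean activation of all test compounds in the run plus 3 SD, cut at about 38% in these data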
Target sequence (Q96RJ0 whole entry, looked up): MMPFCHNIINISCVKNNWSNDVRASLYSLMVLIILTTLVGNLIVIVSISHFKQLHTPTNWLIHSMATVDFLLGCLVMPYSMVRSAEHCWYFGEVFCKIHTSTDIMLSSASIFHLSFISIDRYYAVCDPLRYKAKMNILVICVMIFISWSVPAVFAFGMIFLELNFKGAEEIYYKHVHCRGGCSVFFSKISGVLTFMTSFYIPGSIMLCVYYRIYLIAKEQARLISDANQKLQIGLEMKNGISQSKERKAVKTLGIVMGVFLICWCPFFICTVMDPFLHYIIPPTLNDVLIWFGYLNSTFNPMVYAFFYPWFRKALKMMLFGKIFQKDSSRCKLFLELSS
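test system = CHO RD-HGA16 cells carrying human TAAR1 plus Gα16 | schedule = 17-24 h seeding, 75 min 37 °C dye, 30 min RT | compound dosing = 3 µM single concentration | control set = DMSO and PEA EC100 | replicates = n 1 | signal = Fluo-8 fluorescence, 5 s baseline then 140 s kinetic read | measure = percent activation vs PEA EC100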
CHO parental Ca: ATP-evoked calcium signal inhibitors, parental CHO, primary screen, counter-screen for OX1R antagonist project, cell-based, fluorescence, Fluo-8 calcium dye; parental CHO-K1, ATP-induced calcium, Fluo-8 fluorescence; inhibition, % at 5.6 µM; hit rate 0.63% among 330,000; AID 463079, 2010;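 active means inhibition above that plate's mean sample inhibition plus 3 SD, cut at about 26% in these data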
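Material: parental CHO cells / Compound: single nominal dose of 5.6 µM per compound / Signal: Fluo-8 fluorescence / Replicates: singlicate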
OX1R antag-1: antagonists of human orexin 1 receptor (OX1R); hit rate 1.8% among 330,000; inhibition, % at 6.6 µM; OX1R-expressing cells, FRET antagonist read-out; in the data active means inhibition mostly above about 38%, no sharp cut-off; inactive means mostly below about 40%
OX1R antag-2: OX1R (HCRTR1) antagonists, primary screen, fluorescence, CHO/OX1R cells, Fluo-8 calcium, orexin A. hit rate 0.43% among 330,000. Orexin/Hypocretin receptor type 1 (Homo sapiens), O43613. Fluo-8 calcium fluorescence. inhibition, % at 5 µM. AID 434989, 2010;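 active means inhibition above its plate's threshold, mean inhibition of all tested compounds on the plate plus 3 SD, cut at about 37% in these data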
GPR7 antagonist: GPR7 receptor antagonists, primary screen, cell-based, fluorescence, single concentration. Neuropeptides B/W receptor type 1 (Homo sapiens), P48145. GPR7-expressing cells, fluorescence antagonist assay. inhibition, % at 4.4 µM. hit rate 1.1% among 290,000; in the data active means inhibition above about 16%, passing the limit was not always enough;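 further: cells stimulated with the agonist NPW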
Target sequence (P48145 whole entry, looked up): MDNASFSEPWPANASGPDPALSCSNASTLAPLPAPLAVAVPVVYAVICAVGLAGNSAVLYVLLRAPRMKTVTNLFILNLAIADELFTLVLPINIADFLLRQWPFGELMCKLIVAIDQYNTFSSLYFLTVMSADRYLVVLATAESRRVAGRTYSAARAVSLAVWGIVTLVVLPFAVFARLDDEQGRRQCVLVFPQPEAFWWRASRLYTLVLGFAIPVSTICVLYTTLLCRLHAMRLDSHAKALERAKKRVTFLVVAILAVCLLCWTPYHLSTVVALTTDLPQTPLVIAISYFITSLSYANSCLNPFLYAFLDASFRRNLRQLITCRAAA
TAAR1 antag: human TAAR1 antagonists, primary screen, Fluo-8 calcium fluorescence, CHO RD-HGA16 cells | inhibition, % at 3 µM | AID 624466, 2012 | hit rate 1.5% among 360,000 | antagonist;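 active means inhibition above a per-plate cutoff, the mean inhibition of test compounds on that plate plus 3 SD, cut at about 49% in these data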
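Material: CHO RD-HGA16 cells bearing hTAAR1; compound dosing: one-point dosing, 3 µM nominal final; schedule: dye loading 75 min at 37 °C, then 30 min room temperature; measured by: calcium fluorescence with Fluo-8; control set: vehicle and agonist controls; replication: n of 1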
TAAR1 ag confirm: human TAAR1 agonists, retest of hits, confirmation, Fluo-8 calcium fluorescence, CHO RD-HGA16 cells | scaled: DMSO 0%, maximal phenethylamine 100% | AID 651783, 2012 | hit rate 82% among 2,400 | activation, % at 3 µM | shares compounds with TAAR1 ag;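 active means activation above a cutoff set at the run's mean compound activation plus 3 SD, cut at about 39% in these data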
Ga16 nonsel ag: nonselective calcium mobilization agonists, CHO-Ga16 cells, counter-screen for hTAAR1 agonist project, cell-based, fluorescence, CHO-Ga16 parental line; activation, % at 3 µM; shares compounds with TAAR1 ag; hit rate 50% among 2,400; Fluo-8 calcium fluorescence; normalized to maximal ATP response, DMSO zero;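 active means activation above the run cutoff, the mean activation over all tested wells plus 3 SD, cut at about 12% in these data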
TAAR1 desens: TAAR1 desensitization by agonist hits, confirmation, counter-screen for TAAR1 agonist project, cell-based, fluorescence, tachyphylaxis; AID 651951, 2012; shares compounds with TAAR1 ag; CHO RD-HGA16 hTAAR1, Fluo-8 calcium, beta-PEA response inhibition; hit rate 46% among 2,400; inhibition, % at 3 µM;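 active means inhibition above the run cutoff, the mean inhibition of all test compounds plus 3 SD, cut at about 49% in these data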;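 further: beta-PEA stimulus applied at its EC80; loss of beta-PEA calcium signal after compound pretreatment read as receptor desensitization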
Ga16 nonsel ant: inhibition of ATP-evoked calcium response in CHO-Ga16 cells, counter-screen for TAAR1 agonist project, cell-based, fluorescence. shares compounds with TAAR1 ag. CHO-Ga16 ATP-induced calcium, Fluo-8 fluorescence. inhibition, % at 3 µM. hit rate 39% among 2,400. AID 651952, 2012;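 active means inhibition above the plate's mean compound inhibition plus 3 SD, computed per plate, cut at about 22% in these data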
Numbers stand for hits. Only some compounds are listed: those with a hit (about 4.5% of all), similar ones and a draw of the others.

For COC(=O)C1=C(C)N(Cc2cccc(C(F)(F)F)c2)C(=NCc2ccc(C(F)(F)F)cc2)NC1c1ccc(F)cc1 (stereo not drawn) the results were TAAR1 ag inactive and TAAR1 antag inactive.
For O=C(NCC1CC1)c1ccc(Nc2nc3ccc(Br)cc3[nH]2)cc1 the results were TAAR1 ag 49, CHO parental Ca inactive, OX1R antag-1 inactive, OX1R antag-2 inactive, GPR7 antagonist inactive, TAAR1 antag 93, TAAR1 ag confirm 45, Ga16 nonsel ag inactive, TAAR1 desens 67 and Ga16 nonsel ant inactive.
`CC(CNC(=O)[C@H]1O[C@@H](n2cnc3c(=O)[nH]c(N)nc32)[C@H](O)[C@@H]1O)c1ccccc1` (stereo partly drawn) gave TAAR1 ag 84.2, TAAR1 antag 66.5, TAAR1 ag confirm 94.4, Ga16 nonsel ag inactive, TAAR1 desens 79.7 and Ga16 nonsel ant inactive.
N#Cc1c(N)sc2c1CCN(CCc1ccccc1)C2 was read as TAAR1 ag 79, CHO parental Ca inactive, OX1R antag-1 inactive, OX1R antag-2 inactive, GPR7 antagonist inactive, TAAR1 antag inactive, TAAR1 ag confirm 84, Ga16 nonsel ag inactive, TAAR1 desens 64 and Ga16 nonsel ant inactive.
Screening CCN(CC)c1ccc(N2C(=O)C3CCCCC3C2=O)cc1[N+](=O)[O-] (stereo not drawn) returned TAAR1 ag inactive, CHO parental Ca inactive, OX1R antag-1 inactive, OX1R antag-2 inactive, GPR7 antagonist inactive and TAAR1 antag inactive.
`COc1ccc2c(c1)c(C(=O)CN1CCc3ccccc3C1)c(C)n2C` gave TAAR1 ag 69, CHO parental Ca inactive, OX1R antag-1 inactive, OX1R antag-2 inactive, GPR7 antagonist inactive, TAAR1 antag inactive, TAAR1 ag confirm 86, Ga16 nonsel ag inactive, TAAR1 desens inactive and Ga16 nonsel ant inactive.
CCOC(=O)[C@@H]1[C@H]2COc3cc(OC)ccc3[C@@H]2N2C(=O)N(c3ccc(F)cc3)C(=O)[C@@]12C was read as TAAR1 ag inactive, CHO parental Ca inactive, OX1R antag-1 inactive, OX1R antag-2 inactive and TAAR1 antag inactive.
`O=C(NCCCCc1ccccc1)c1cccc(NC(=O)c2ccccc2)c1` gave TAAR1 ag inactive and TAAR1 antag inactive.
Screening Cc1nn(C)c(C(=O)NNC(=S)NCc2ccco2)c1Br returned TAAR1 ag 80, CHO parental Ca inactive, OX1R antag-1 inactive, OX1R antag-2 inactive, GPR7 antagonist inactive, TAAR1 antag inactive, TAAR1 ag confirm inactive, Ga16 nonsel ag inactive, TAAR1 desens inactive and Ga16 nonsel ant inactive.
`CC1CC1C(=O)OCC(=O)N(C)c1c(N)n(Cc2ccccc2)c(=O)[nH]c1=O` (stereo not drawn) gave TAAR1 ag 50.7, CHO parental Ca inactive, OX1R antag-1 inactive, OX1R antag-2 inactive, TAAR1 antag inactive, TAAR1 ag confirm inactive, Ga16 nonsel ag 13.9, TAAR1 desens inactive and Ga16 nonsel ant inactive.
For COc1ccc(N2CCN(c3ccc(C(N)=O)cc3[N+](=O)[O-])CC2)cc1 the results were TAAR1 ag inactive, CHO parental Ca inactive, OX1R antag-1 inactive, OX1R antag-2 inactive, GPR7 antagonist inactive and TAAR1 antag inactive.
For O=C(CSc1ncn[nH]1)Nc1cccc(S(=O)(=O)N2CCCCCC2)c1 the results were TAAR1 ag inactive, CHO parental Ca inactive, OX1R antag-1 inactive, OX1R antag-2 inactive, GPR7 antagonist inactive and TAAR1 antag inactive.
For O=c1nc(N2CCCCC2)nc(Nc2ccccc2)[nH]1 the results were TAAR1 ag 66, CHO parental Ca inactive, OX1R antag-1 inactive, OX1R antag-2 inactive, GPR7 antagonist inactive, TAAR1 antag 69, TAAR1 ag confirm 73, Ga16 nonsel ag inactive, TAAR1 desens 80 and Ga16 nonsel ant inactive.
`O=C(CN1C(=O)c2ccccc2C1=O)NC1CCCCCC1` gave TAAR1 ag inactive, CHO parental Ca inactive, OX1R antag-1 inactive, OX1R antag-2 inactive, GPR7 antagonist inactive and TAAR1 antag inactive.
For OC(COC(c1ccc(F)cc1)c1ccc(F)cc1)CN1CCCC(C(F)(F)F)C1 (stereo not drawn) the results were TAAR1 ag 70, CHO parental Ca inactive, OX1R antag-1 inactive, OX1R antag-2 inactive, GPR7 antagonist inactive, TAAR1 antag inactive, TAAR1 ag confirm 79, Ga16 nonsel ag inactive, TAAR1 desens 58 and Ga16 nonsel ant inactive.
Screening CCCCCCCCN1C(=O)[C@@H](CC(=O)NCCCOC)C[C@@]2(C(=O)OC)C1=C[C@H](C(C)(C)C)O[C@@H]2C returned TAAR1 ag inactive and TAAR1 antag inactive.
Screening O=Cc1ccc(-n2cccn2)cc1 returned TAAR1 ag 323, CHO parental Ca inactive, OX1R antag-1 inactive, OX1R antag-2 inactive, GPR7 antagonist inactive, TAAR1 antag 65, TAAR1 ag confirm inactive, Ga16 nonsel ag inactive, TAAR1 desens inactive and Ga16 nonsel ant inactive.
For Cn1c(N/N=C/c2cccs2)cc(=O)n(C)c1=O the results were TAAR1 ag 45, CHO parental Ca inactive, OX1R antag-1 inactive, OX1R antag-2 inactive, GPR7 antagonist inactive, TAAR1 antag inactive, TAAR1 ag confirm 62, Ga16 nonsel ag inactive, TAAR1 desens inactive and Ga16 nonsel ant inactive.
`Cc1ccc(S(=O)(=O)N(C)c2ccc(OCC(=O)Nc3nc4c(ccc5ccccc54)s3)cc2)cc1` gave TAAR1 ag inactive, CHO parental Ca inactive, OX1R antag-1 inactive, OX1R antag-2 inactive, GPR7 antagonist inactive and TAAR1 antag inactive.
Screening COc1cccc(NC(=O)CN2CCN(c3ccc(F)cc3)CC2)c1 returned TAAR1 ag inactive, CHO parental Ca inactive, OX1R antag-1 inactive, OX1R antag-2 inactive, GPR7 antagonist inactive and TAAR1 antag inactive.

Screening results (PubChem)
